# Laboratory results taken from ChEMBL document CHEMBL1124161, “4-Hydroxy-3-quinolinecarboxamides with antiarthritic and analgesic activities” (J Med Chem, 1988).
# The source made the active and inactive calls. The rule behind the calls is not given here.
# Experiments:
# Mus musculus [1] = assay: Analgesic activity against acetic acid induced writhing test in mouse administered po at 50 mg/kg; IA=Inactive; assay type: functional, organism-based; parameters: dose 50 mg/kg
# Procedure, shortened: (§1)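 Female mice (20–22 g), groups of 10, fasted 7 h; drug given orally 30 min before intraperitoneal injection of 0.2 mL 1% aqueous acetic acid. Stretching/writhing movements counted from minute 5 to 20 after irritant.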
# Rattus norvegicus [2] = assay: Antiarthritis activity against adjuvant-induced arthritis in rats administered po at 10 mg/kg; IA= Inactive; assay type: functional, organism-based; parameters: dose 10 mg/kg
# Mus musculus [3] = assay: Analgesic activity against acetic acid induced writhing test in mouse administered po at 100 mg/kg; IA=Inactive; assay type: functional, organism-based; parameters: dose 100 mg/kg; procedure, shortened: as §1
# Rattus norvegicus [4] = assay: Antiinflammatory activity against carrageenan-induced foot edema in rat administered po at 100 mg/kg; IA=Inactive; assay type: functional, organism-based; parameters: dose 100 mg/kg
# Rattus norvegicus [5] = assay: Antiarthritis activity against adjuvant-induced arthritis in rats after peroral administration at 15 mg/kg; IA=Inactive; assay type: functional, organism-based; parameters: dose 15 mg/kg
# Procedure, shortened: (§2)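 Groups of five male Lewis rats, 40–50 days old, given intraplantar injection in right hind paw of 0.6 mg Mycobacterium butyricum in 0.1 mL Bayol 55. Drug given in food from adjuvant day to day 17. Injected and noninjected hind paw volumes measured day 17 against normal controls. ED50 by least-squares curve fitting or Litchfield–Wilcoxon probit.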
# Mus musculus [6] = assay: Analgesic activity against acetic acid induced writhing test in mouse after peroral administration; assay type: functional; details: Mus musculus, po; read-out: ED50
# Mus musculus [7] = assay: Analgesic activity against acetic acid induced writhing test in mouse after peroral administration at 100 mg/kg; IA=Inactive; assay type: functional, organism-based; parameters: dose 100 mg/kg; procedure, shortened: as §1
# Rattus norvegicus [8] = assay: Anti-arthritis activity against adjuvant-induced arthritis in rats after peroral administration; assay type: functional; details: Rattus norvegicus, po; read-out: ED50; procedure, shortened: as §2
# Rattus norvegicus [9] = assay: Ulcerogenic effect after oral administration (intestinal ulcer); assay type: functional
# Procedure, shortened: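 Nonfasted male rats (150–180 g) killed 24 h after oral dosing, and intestinal ulcers scored. Ulceration index = (mean degree × rats with ulcers / rats) × 100. ED100 (index 100) determined graphically.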
# Mus musculus [10] = assay: Analgesic activity against acetic acid induced writhing test in mouse after peroral administration, treatment 6 hr before testing; assay type: functional; details: po
# Procedure, shortened: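 Groups of 10 female mice (20–22 g), fasted 7 h, dosed orally 6 h before ip injection of 0.2 mL 1% aqueous acetic acid. Stretching and writhing movements counted from minute 5 to 20 after irritant. ED50 evaluated graphically or by computerized least-squares curve fitting.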
# Cyclooxygenase = molecular target: T1, Cyclooxygenase (Bos taurus, UniProt O62664+O62698); assay: Inhibition of bovine Prostaglandin G/H synthase in seminal vesicle microsomes in vitro
# T1 sequence (O62664 whole entry): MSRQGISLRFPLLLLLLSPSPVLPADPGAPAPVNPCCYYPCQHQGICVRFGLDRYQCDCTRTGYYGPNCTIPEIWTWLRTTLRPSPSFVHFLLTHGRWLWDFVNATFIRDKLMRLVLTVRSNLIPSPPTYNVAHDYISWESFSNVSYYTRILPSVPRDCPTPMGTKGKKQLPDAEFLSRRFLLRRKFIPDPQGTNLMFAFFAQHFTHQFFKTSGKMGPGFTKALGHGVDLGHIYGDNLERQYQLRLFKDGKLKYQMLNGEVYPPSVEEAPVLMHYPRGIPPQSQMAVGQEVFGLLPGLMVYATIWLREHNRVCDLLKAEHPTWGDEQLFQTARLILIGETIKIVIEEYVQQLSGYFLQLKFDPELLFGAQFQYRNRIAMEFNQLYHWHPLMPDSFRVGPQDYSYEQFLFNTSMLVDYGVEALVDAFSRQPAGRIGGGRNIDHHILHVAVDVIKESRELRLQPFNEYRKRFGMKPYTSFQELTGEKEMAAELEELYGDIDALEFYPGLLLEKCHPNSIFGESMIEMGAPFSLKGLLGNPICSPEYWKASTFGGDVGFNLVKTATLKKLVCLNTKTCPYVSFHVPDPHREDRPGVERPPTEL
# T1 sequence (O62698 whole entry): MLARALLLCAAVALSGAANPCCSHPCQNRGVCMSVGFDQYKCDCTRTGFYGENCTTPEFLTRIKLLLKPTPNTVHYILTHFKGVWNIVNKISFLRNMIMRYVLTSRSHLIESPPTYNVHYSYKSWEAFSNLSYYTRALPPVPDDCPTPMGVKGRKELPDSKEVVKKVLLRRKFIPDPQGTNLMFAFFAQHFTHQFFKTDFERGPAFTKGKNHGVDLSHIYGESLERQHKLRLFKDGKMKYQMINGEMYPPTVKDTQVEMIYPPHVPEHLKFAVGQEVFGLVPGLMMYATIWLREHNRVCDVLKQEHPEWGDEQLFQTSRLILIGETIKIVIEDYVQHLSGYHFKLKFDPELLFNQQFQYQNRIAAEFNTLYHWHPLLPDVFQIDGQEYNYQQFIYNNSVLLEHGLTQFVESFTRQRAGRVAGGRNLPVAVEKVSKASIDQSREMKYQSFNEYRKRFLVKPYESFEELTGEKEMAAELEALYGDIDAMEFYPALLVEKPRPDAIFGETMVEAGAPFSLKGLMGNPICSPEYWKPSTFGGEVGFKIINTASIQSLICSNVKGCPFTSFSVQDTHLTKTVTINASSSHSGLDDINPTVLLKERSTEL
# [11] = molecular target: T2, Polyunsaturated fatty acid 5-lipoxygenase (Rattus norvegicus, UniProt P12527); assay: Inhibition of 5-lipoxygenase from rat peritoneal neutrophils in vitro
# T2 sequence (P12527 whole entry): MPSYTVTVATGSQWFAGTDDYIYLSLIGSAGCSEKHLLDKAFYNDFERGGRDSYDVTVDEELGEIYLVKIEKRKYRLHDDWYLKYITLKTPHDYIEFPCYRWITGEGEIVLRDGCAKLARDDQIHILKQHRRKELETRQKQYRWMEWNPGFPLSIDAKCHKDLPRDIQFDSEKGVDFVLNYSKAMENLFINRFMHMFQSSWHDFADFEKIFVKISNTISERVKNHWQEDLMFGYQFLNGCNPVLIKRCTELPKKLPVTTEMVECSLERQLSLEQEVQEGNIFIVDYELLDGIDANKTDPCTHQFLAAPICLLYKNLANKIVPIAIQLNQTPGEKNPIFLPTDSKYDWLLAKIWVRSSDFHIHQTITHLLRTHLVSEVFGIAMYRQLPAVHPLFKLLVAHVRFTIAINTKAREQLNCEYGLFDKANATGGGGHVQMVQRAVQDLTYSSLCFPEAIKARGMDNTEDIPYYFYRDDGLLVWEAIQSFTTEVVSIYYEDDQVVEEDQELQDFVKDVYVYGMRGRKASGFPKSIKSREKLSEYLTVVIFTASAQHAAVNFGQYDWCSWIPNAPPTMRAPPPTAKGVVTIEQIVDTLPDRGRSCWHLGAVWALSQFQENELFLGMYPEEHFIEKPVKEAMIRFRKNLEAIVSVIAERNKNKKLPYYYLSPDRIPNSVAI
# Rattus norvegicus [12] = organism: Rattus norvegicus; assay: Antiarthritis activity against adjuvant-induced arthritis in rats; assay type: functional; procedure, shortened: as §2
# Rattus norvegicus [13] = assay: Antiinflammatory activity against carrageenan-induced foot edema in rat; assay type: functional
# Procedure, shortened: (§3)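 Groups of eight male Sprague-Dawley rats (150–180 g) dosed orally at the time of subplantar injection of 0.5 mg carrageenin. Paw volume difference measured before and 5 h after injection. Expressed as ED40, estimated graphically or by Litchfield–Wilcoxon probit analysis.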
# Rattus norvegicus [14] = assay: Ulcerogenic effect after oral administration (gastric ulcer); assay type: functional
# Procedure, shortened: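 Groups of eight female rats (120–150 g), fasted 24 h, dosed orally; killed 7 h later and stomachs scored. Ulceration index = (mean ulcer degree × rats with ulcers / number of rats) × 100, ulcers being scores above 0.5. ED100 (index 100, max 300) read graphically.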
# Mus musculus [15] = assay: Analgesic activity against acetic acid induced writhing test in mouse after peroral administration at 25 mg/kg; IA=Inactive; assay type: functional, organism-based; parameters: dose 25 mg/kg; procedure, shortened: as §1
# Rattus norvegicus [16] = assay: Antiinflammatory activity against carrageenan-induced foot edema in rat after peroral administration; assay type: functional; details: po; procedure, shortened: as §3
# Rattus norvegicus [17] = assay: Antiinflammatory activity against carrageenan-induced foot edema in rat after oral administration of 20 mg/kg; IA=Inactive; assay type: functional, organism-based; parameters: dose 20 mg/kg
# Rattus norvegicus [18] = assay: Antiinflammatory activity against carrageenan-induced foot edema in rat after peroral administration of 100 mg/kg; IA=Inactive; assay type: functional, organism-based; parameters: dose 100 mg/kg
# Rattus norvegicus [19] = assay: Antiinflammatory activity against carrageenan-induced foot edema after peroral administration in rat; assay type: functional; details: po; procedure, shortened: as §3
compound,measurement,setting,value
Cc1cnc(NC(=O)c2cnc3c(C(F)(F)F)cccc3c2O)s1,ED50,Mus musculus [1],inactive
O=C(Nc1nccs1)c1c(C(O)c2ccccc2)nc2c(C(F)(F)F)cccc2c1O (stereo not drawn),ED50,Rattus norvegicus [2],inactive
same,ED50,Mus musculus [3],inactive
same,ED40,Rattus norvegicus [4],inactive
C[C@@H](N)c1nc2c(C(F)(F)F)cccc2c(O)c1C(=O)Nc1nccs1,ED50,Rattus norvegicus [5],inactive
same,ED50,Mus musculus [6],> 100 mg/kg
CC(=O)OC(c1nc2c(C(F)(F)F)cccc2c(O)c1C(=O)Nc1ccccn1)C(C)C (stereo not drawn),ED50,Mus musculus [7],inactive
same,ED50,Rattus norvegicus [8],≥ 5 mg/kg
CCC(OC(C)=O)c1nc2c(C(F)(F)F)cccc2c(O)c1C(=O)Nc1nccs1 (stereo not drawn),ED50,Rattus norvegicus [8],4 mg/kg
same,ED50,Mus musculus [3],inactive
CCC(=O)OC(CC)c1nc2c(C(F)(F)F)cccc2c(O)c1C(=O)Nc1ccccn1 (stereo not drawn),ED50,Mus musculus [7],inactive
same,ED50,Rattus norvegicus [8],> 5 mg/kg
CCC(=O)N[C@@H](CC)c1nc2c(C(F)(F)F)cccc2c(O)c1C(=O)Nc1nccs1,ED100,Rattus norvegicus [9],>100 mg/kg
same,ED50,Rattus norvegicus [8],3 mg/kg
same,ED50,Mus musculus [10],4 mg/kg
same,IC50,Cyclooxygenase,400 nM
same,IC50,[11],2000 nM
same,ED50,Rattus norvegicus [12],3.5 mg/kg
same,ED40,Rattus norvegicus [13],> 100 mg/kg
same,ED50,Mus musculus [6],20 mg/kg
same,ED100,Rattus norvegicus [14],>300 mg/kg
CC(Cl)(Cl)c1nc2c(C(F)(F)F)cccc2c(O)c1C(=O)Nc1nccs1,ED50,Mus musculus [15],inactive
O=C(Nc1nccs1)c1c(C(Cl)Cl)nc2c(C(F)(F)F)cccc2c1O,ED100,Rattus norvegicus [9],>500 mg/kg
same,ED50,Rattus norvegicus [8],48 mg/kg
same,IC50,Cyclooxygenase,1800 nM
same,IC50,[11],2000 nM
same,ED40,Rattus norvegicus [16],> 100 mg/kg
same,ED50,Mus musculus [6],1.1 mg/kg
same,ED100,Rattus norvegicus [14],270 mg/kg
O=C(Nc1nccs1)c1c(Cc2ccccc2)nc2c(C(F)(F)F)cccc2c1O,ED50,Rattus norvegicus [17],inactive
same,ED50,Mus musculus [6],40 mg/kg
CC(C)c1ccc2nc(C(F)(F)F)c(C(=O)Nc3nccs3)c(O)c2c1,ED50,Rattus norvegicus [18],inactive
same,ED50,Mus musculus [6],> 100 mg/kg
CCCCc1nc2c(C(F)(F)F)cccc2c(O)c1C(=O)Nc1nccs1,ED50,Rattus norvegicus [17],inactive
same,ED50,Mus musculus [6],50 mg/kg
CC(C)(C)C(O)c1nc2c(C(F)(F)F)cccc2c(O)c1C(=O)Nc1nccs1 (stereo not drawn),ED40,Rattus norvegicus [19],4 mg/kg
same,ED50,Rattus norvegicus [8],1.5 mg/kg
same,ED50,Mus musculus [6],50 mg/kg
